Columns and labels:
[1] = Inhibition of HIV1 RNase H by FRET high-throughput assay; set-up: species or system Human immunodeficiency virus 1
Outline: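 3′-fluorescein/5′-DABCYL RNA/DNA hybrid (0.16 nM) preincubated with compound; reaction started with 7.5 nM HIV-1 RNase H, 30 min at room temperature, EDTA quench, fluorescence intensity read. IC50 as mean ± SD of ≥3 independent experiments, or single experiment where footnoted.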

[2] = target: Human immunodeficiency virus type 1 integrase (Human immunodeficiency virus 1, UniProt Q7ZJM1); test: Inhibition of HIV1 recombinant integrase by electrochemiluminescent-based high-throughput strand transfer assay
Outline: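 Biotinylated, 3′-end-preprocessed donor DNA incubated 30 min at 37°C with 250 nM recombinant integrase; compound added, strand transfer started with ruthenium-labeled duplex target DNA, 60 min at 37°C; electrochemiluminescence read. IC50 as mean ± SD of ≥3 independent experiments, or single experiment where footnoted.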

[3] = system: Human immunodeficiency virus 1; test: Selectivity, ratio of IC50 for HIV1 recombinant integrase to IC50 for HIV1 RNase H
[4] = system: Human immunodeficiency virus 1; test: Selectivity, ratio of IC50 for HIV1 RNase H to IC50 for HIV1 recombinant integrase
Outline: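 Ratio of the IC50s from two assays run on the same compounds. Integrase: a biotinylated 3′-preprocessed donor DNA was preincubated 30 min at 37°C with 250 nM recombinant HIV-1 integrase. Compound was then added, ruthenium-labelled target DNA started strand transfer, 60 min at 37°C, electrochemiluminescent read-out. RNase H: 0.16 nM 3′-fluorescein/5′-DABCYL RNA/DNA hybrid with 7.5 nM enzyme, 30 min at room temperature, EDTA quench, FRET fluorescence.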

[5] = target: Human immunodeficiency virus type 1 integrase (Human immunodeficiency virus 1) (UniProt Q7ZJM1); test: Selectivity for inhibition of HIV1 recombinant integrase strand transfer activity over 3'-end processing
Human immunodeficiency virus type 1 integrase (Human immunodeficiency virus 1), sequence (Q7ZJM1 as listed by the source): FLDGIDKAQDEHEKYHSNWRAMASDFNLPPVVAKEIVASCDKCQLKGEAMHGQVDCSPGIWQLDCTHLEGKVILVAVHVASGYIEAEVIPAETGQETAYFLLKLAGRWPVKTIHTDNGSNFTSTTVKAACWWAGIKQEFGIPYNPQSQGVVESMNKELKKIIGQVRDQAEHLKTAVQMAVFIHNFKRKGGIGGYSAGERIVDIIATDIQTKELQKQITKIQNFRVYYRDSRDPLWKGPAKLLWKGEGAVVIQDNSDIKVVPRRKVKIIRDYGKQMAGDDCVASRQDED

Human immunodeficiency virus type 1 integrase, sequence (Q7ZJM1 whole entry): as the sequence (Q7ZJM1 as listed by the source) above

Compound | IC50 [1] | IC50 [2] | Ratio IC50 [3] | fold change (FC) [5] | Ratio IC50 [4]
COc1c2c(c(O)c3c1C(=O)c1c(cc(O)c(C)c1O)C3=O)-c1c(cc3cnn(CCOC(C)=O)c(=O)c3c1O)CC2 | 8.63 µM | 6.28 µM |  |  | 
COc1c2c(c(O)c3c1C(=O)c1c(cc(O)c(C)c1O)C3=O)-c1c(cc(C3NCc4ccccc4N3)c(C(=O)O)c1O)CC2 (centres undefined) | 5.86 µM | 40 µM |  |  | 
COc1c2c(c(O)c3c1C(=O)c1c(cc(O)c(C)c1O)C3=O)-c1c(cc(/C=N/NC(C)(C)C)c(C(=O)O)c1O)CC2 | 0.69 µM | 122 µM | > 100 |  | 
CCCn1ncc2cc3c(c(O)c2c1=O)-c1c(O)c2c(c(OC)c1CC3)C(=O)c1c(cc(O)c(C)c1O)C2=O | 8.96 µM | 6.34 µM |  |  | 
COc1c2c(c(O)c3c1C(=O)c1c(cc(O)c(C)c1O)C3=O)-c1c(cc3cn[nH]c(=O)c3c1O)CC2 | 4.06 µM | 4.06 µM |  |  | 
COc1c2c(c(O)c3c1C(=O)c1c(cc(O)c(C)c1O)C3=O)-c1c(cc3c(c1O)C(=O)N1c4ccccc4SC31)CC2 (centres undefined) | 0.31 µM | 96 µM | 10 |  | 100
COc1c2c(c(O)c3c1C(=O)c1c(cc(O)c(C)c1O)C3=O)-c1c(cc3cnn(C(=N)N)c(=O)c3c1O)CC2 | 5.28 µM | 3.02 µM |  |  | 
COc1c2c(c(O)c3c1C(=O)c1c(cc(O)c(C)c1O)C3=O)-c1c(cc3c(c1O)C(=O)N1c4ccccc4CNC31)CC2 (centres undefined) | 0.78 µM | 108 µM | 100 |  | 
COc1c2c(c(O)c3c1C(=O)c1c(cc(O)c(C)c1O)C3=O)-c1c(cc3c(c1O)C(=O)N1CCCNC31)CC2 (centres undefined) | 7.16 µM | 56 µM |  |  | 
COc1c2c(c(O)c3c1C(=O)c1c(cc(O)c(C)c1O)C3=O)-c1c(cc3c(c1O)C(=O)N1C(C(=O)O)CSC31)CC2 (centres undefined) | 15.7 µM | 20 µM |  |  | 
COc1c2c(c(O)c3c1C(=O)c1c(cc(O)c(C)c1O)C3=O)-c1c(cc3c(c1O)C(=O)N(N(C)C)C3O)CC2 (centres undefined) | 6.97 µM | 7.7 µM |  |  | 
COc1c2c(c(O)c3c1C(=O)c1c(cc(O)c(C)c1O)C3=O)-c1c(cc(/C=N/NS(=O)(=O)c3ccc(C)cc3)c(C(=O)O)c1O)CC2 | 5.88 µM | 22 µM |  |  | 
COc1c2c(c(O)c3c1C(=O)c1c(cc(O)c(C)c1O)C3=O)-c1c(cc3cnn(-c4ccccc4)c(=O)c3c1O)CC2 | 2.58 µM | 0.41 µM |  | 20 | 100
COc1c2c(c(O)c3c1C(=O)c1c(cc(O)c(C)c1O)C3=O)-c1c(cc(/C=N/NC(=N)N)c(C(=O)O)c1O)CC2 | 5.65 µM | 3.15 µM |  |  | 
COc1c2c(c(O)c3c1C(=O)c1c(cc(O)c(C)c1O)C3=O)-c1c(cc3cnn(-c4ccc(C(=O)O)cc4)c(=O)c3c1O)CC2 | 9.11 µM | 3.45 µM |  |  | 
COc1c2c(c(O)c3c1C(=O)c1c(cc(O)c(C)c1O)C3=O)-c1c(cc(/C=N/C34CC5CC(CC(C5)C3)C4)c(C(=O)O)c1O)CC2 | 9.41 µM | 37 µM |  |  | 

Further compounds by falling IC50 [1], results first:

IC50 [1] | IC50 [2] | Ratio IC50 [3] | fold change (FC) [5] | Compound | Ratio IC50 [4]
22.4 µM | 106 µM |  |  | COc1c2c(c(OCc3ccccc3)c3c1C(=O)c1c(cc(OCc4ccccc4)c(C)c1OCc1ccccc1)C3=O)-c1c(cc3cnn(CC(=O)O)c(=O)c3c1OCc1ccccc1)CC2 | 
14 µM | 2.2 µM |  |  | COc1c2c(c(O)c3c1C(=O)c1c(cc(O)c(C)c1O)C3=O)-c1c(cc(/C=N/Nc3ccc([N+](=O)[O-])cc3)c(C(=O)O)c1O)CC2 | 
10.5 µM | > 333 µM |  |  | CCCn1ncc2cc3c(c(OC(C)=O)c2c1=O)-c1c(c(OC)c2c(c1OC(C)=O)C(=O)c1cc(OC(C)=O)c(C)c(OC(C)=O)c1C2=O)CC3 | 
10.2 µM | 4.62 µM |  |  | COc1c2c(c(O)c3c1C(=O)c1c(cc(O)c(C)c1O)C3=O)-c1c(cc3cnn(CC(=O)O)c(=O)c3c1O)CC2 | 
10.1 µM | 12.5 µM |  |  | CO/N=C/c1cc2c(c(O)c1C(=O)O)-c1c(O)c3c(c(OC)c1CC2)C(=O)c1c(cc(O)c(C)c1O)C3=O | 
8.98 µM | > 333 µM |  |  | CCCn1ncc2cc3c(c(O)c2c1=O)-c1c(O)c2c(c(OC)c1CC3)C(=O)c1c(cc(OC(=O)OC)c(C)c1OC(C)=O)C2=O | 
3.54 µM | 6.09 µM |  |  | COc1c2c(c(O)c3c1C(=O)c1c(cc(O)c(C)c1O)C3=O)-c1c(cc(/C=N/NC(=O)c3ccccc3O)c(C(=O)O)c1O)CC2 | 
3.48 µM | 13.2 µM |  |  | COc1c2c(c(O)c3c1C(=O)c1c(cc(O)c(C)c1O)C3=O)-c1c(cc(C(=O)O)c(C(=O)O)c1O)CC2 | 
3.14 µM | > 333 µM | 100 |  | COc1c2c(c(OC(C)=O)c3c1C(=O)c1c(cc(OC(C)=O)c(C)c1OC(C)=O)C3=O)-c1c(cc3cnn(-c4ccccc4)c(=O)c3c1OC(C)=O)CC2 | 
3.1 µM | 14.6 µM |  |  | COc1c2c(c(O)c3c1C(=O)c1c(cc(O)c(C)c1O)C3=O)-c1c(cc(/C=N/NC(=O)c3ccccc3)c(C(=O)O)c1O)CC2 | 
2.11 µM | 2.67 µM |  |  | CCOC(=O)Cn1ncc2cc3c(c(O)c2c1=O)-c1c(O)c2c(c(OC)c1CC3)C(=O)c1c(cc(O)c(C)c1O)C2=O | 
1.43 µM | 200 µM | 100 |  | COC(=O)Oc1cc2c(c(O)c1C)C(=O)c1c(OC)c3c(c(O)c1C2=O)-c1c(cc2cnn(-c4ccccc4)c(=O)c2c1O)CC3 | 
